In ChEMBL document CHEMBL1143872, “Design, synthesis, and preliminary evaluation of 4-(6-(3-nitroguanidino)hexanamido)pyrrolidine derivatives as potential iNOS inhibitors” (Bioorg Med Chem, 2008):

Biological target: T1, Nitric oxide synthase, inducible (Mus musculus, UniProt P29477)
T1 sequence (P29477 whole entry): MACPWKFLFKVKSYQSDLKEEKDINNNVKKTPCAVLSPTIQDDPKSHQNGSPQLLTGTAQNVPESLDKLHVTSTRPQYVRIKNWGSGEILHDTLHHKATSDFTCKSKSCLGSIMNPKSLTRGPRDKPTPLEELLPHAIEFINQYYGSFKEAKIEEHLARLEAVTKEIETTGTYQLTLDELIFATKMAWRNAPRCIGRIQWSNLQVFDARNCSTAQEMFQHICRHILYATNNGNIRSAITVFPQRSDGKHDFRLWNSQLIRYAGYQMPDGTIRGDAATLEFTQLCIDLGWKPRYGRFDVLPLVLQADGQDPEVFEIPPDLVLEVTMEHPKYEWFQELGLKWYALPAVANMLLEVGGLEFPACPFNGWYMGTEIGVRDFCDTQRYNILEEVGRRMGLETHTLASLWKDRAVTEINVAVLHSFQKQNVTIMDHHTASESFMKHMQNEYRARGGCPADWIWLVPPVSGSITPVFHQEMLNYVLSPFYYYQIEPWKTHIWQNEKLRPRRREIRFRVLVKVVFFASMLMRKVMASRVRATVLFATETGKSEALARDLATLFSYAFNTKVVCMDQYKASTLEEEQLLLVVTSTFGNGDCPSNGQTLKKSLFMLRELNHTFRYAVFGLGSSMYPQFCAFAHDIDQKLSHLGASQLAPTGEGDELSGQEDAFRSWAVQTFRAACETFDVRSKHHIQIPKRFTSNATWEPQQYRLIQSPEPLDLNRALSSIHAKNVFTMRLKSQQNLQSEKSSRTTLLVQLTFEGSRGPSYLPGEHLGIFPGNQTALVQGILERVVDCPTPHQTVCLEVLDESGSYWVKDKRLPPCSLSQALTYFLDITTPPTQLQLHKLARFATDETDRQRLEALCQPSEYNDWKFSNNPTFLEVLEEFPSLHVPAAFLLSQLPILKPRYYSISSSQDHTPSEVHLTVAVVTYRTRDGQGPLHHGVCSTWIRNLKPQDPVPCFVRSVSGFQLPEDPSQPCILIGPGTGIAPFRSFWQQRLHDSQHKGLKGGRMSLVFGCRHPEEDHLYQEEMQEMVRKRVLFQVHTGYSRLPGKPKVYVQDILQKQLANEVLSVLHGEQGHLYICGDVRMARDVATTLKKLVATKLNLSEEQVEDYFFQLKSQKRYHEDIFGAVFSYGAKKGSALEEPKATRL
Assay: Inhibition of inducible NOS mediated nitric oxide production in LPS-activated Kunming mouse macrophages
In short: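 Peritoneal exudate cells from female Kunming mice (18–22 g), elicited 2 d earlier by ip 3% starch (1 mL). Cells (10^6/well) precultured 4 h at 37 °C in DMEM with 5% FCS, then washed to keep the adherent macrophages (>95% by Giemsa). Stimulated with LPS 10 µg/mL plus graded compound for 20 h. Nitrite/nitrate measured after nitrate reductase conversion, read colorimetrically. Inhibition % calculated, IC50 read graphically. L-NNA positive control.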

| SMILES | IC50 |
| --- | --- |
| N=C(NCCCCCC(=O)N[C@@H]1CN[C@H](C(=O)Nc2cc(Cl)cc(Cl)c2)C1)N[N+](=O)[O-] | 87.3 µM |
| N=C(NCCCCCC(=O)N[C@@H]1CN[C@H](C(=O)NC2CCCCC2)C1)N[N+](=O)[O-] | 7.37 µM |
| N=C(NCCCCCC(=O)N[C@@H]1CN[C@H](C(=O)Nc2ccccc2F)C1)N[N+](=O)[O-] | 13.1 µM |
| N=C(NCCCCCC(=O)N[C@@H]1CN[C@H](C(=O)Nc2ccc(F)cc2)C1)N[N+](=O)[O-] | 87 µM |
| Cc1ccc(NC(=O)[C@@H]2C[C@H](NC(=O)CCCCCNC(=N)N[N+](=O)[O-])CN2)cc1Cl | 2.5 µM |
| N=C(NCCCCCC(=O)N[C@@H]1CN[C@H](C(=O)Nc2ccc(Cl)cc2)C1)N[N+](=O)[O-] | 80 µM |
| N=C(NCCCCCC(=O)N[C@@H]1CN[C@H](C(=O)Nc2ccc(F)c(F)c2F)C1)N[N+](=O)[O-] | 36.2 µM |
| N=C(NCCCCCC(=O)N[C@@H]1CN[C@H](C(=O)Nc2ccc(F)c(F)c2)C1)N[N+](=O)[O-] | 2.68 µM |
| N=C(NCCCCCC(=O)N[C@@H]1CN[C@H](C(=O)Nc2ccccc2)C1)N[N+](=O)[O-] | 2.36 µM |
| N=C(NCCCCCC(=O)N[C@@H]1CN[C@H](C(=O)Nc2cc(Cl)ccc2Cl)C1)N[N+](=O)[O-] | 105 µM |
| N=C(NCCCCCC(=O)N[C@@H]1CN[C@H](C(=O)Nc2cccc([N+](=O)[O-])c2)C1)N[N+](=O)[O-] | 46 µM |
| N=C(NCCCCCC(=O)N[C@@H]1CN[C@H](C(=O)Nc2ccc([N+](=O)[O-])cc2)C1)N[N+](=O)[O-] | 25 µM |
| Cc1cccc(NC(=O)[C@@H]2C[C@H](NC(=O)CCCCCNC(=N)N[N+](=O)[O-])CN2)c1 | 120 µM |
| Cc1ccccc1NC(=O)[C@@H]1C[C@H](NC(=O)CCCCCNC(=N)N[N+](=O)[O-])CN1 | 119 µM |
| COc1ccc(NC(=O)[C@@H]2C[C@H](NC(=O)CCCCCNC(=N)N[N+](=O)[O-])CN2)cc1 | 26.7 µM |
| N=C(NCCCCCC(=O)N[C@@H]1CN[C@H](C(=O)Nc2ccc(Cl)cc2Cl)C1)N[N+](=O)[O-] | 15.5 µM |
| N=C(NCCCCCC(=O)N[C@@H]1CN[C@H](C(=O)Nc2ccccc2Cl)C1)N[N+](=O)[O-] | 108 µM |
| N=C(NCCCCCC(=O)N[C@@H]1CN[C@H](C(=O)Nc2ccc(F)cc2F)C1)N[N+](=O)[O-] | 139 µM |
| Cc1ccc(NC(=O)[C@@H]2C[C@H](NC(=O)CCCCCNC(=N)N[N+](=O)[O-])CN2)c(C)c1 | 120 µM |
| N=C(NCCCCCC(=O)N[C@@H]1CN[C@H](C(=O)NCc2ccccc2)C1)N[N+](=O)[O-] | 43.5 µM |
| N=C(NCCCCCC(=O)N[C@@H]1CN[C@H](C(=O)Nc2ccc(Br)cc2)C1)N[N+](=O)[O-] | 74.6 µM |
| N=C(NCCCCCC(=O)N[C@@H]1CN[C@H](C(=O)Nc2cccc(Cl)c2)C1)N[N+](=O)[O-] | 13 µM |
| Cc1ccc(NC(=O)[C@@H]2C[C@H](NC(=O)CCCCCNC(=N)N[N+](=O)[O-])CN2)cc1 | 123 µM |
| N=C(NCCCCCC(=O)N[C@@H]1CN[C@H](C(=O)Nc2cc(F)cc(F)c2)C1)N[N+](=O)[O-] | 11.7 µM |
| CCOc1ccc(NC(=O)[C@@H]2C[C@H](NC(=O)CCCCCNC(=N)N[N+](=O)[O-])CN2)cc1 | 162 µM |
| N=C(NCCC[C@H](N)C(=O)O)N[N+](=O)[O-] [NITROARGININE] | 14.7 µM |
